Reference: ChEMBL document CHEMBL2311407, “Design and synthesis of diazatricyclodecane agonists of the G-protein-coupled receptor 119” (J Med Chem, 2013)
Values after ≈ are worked out from the molar mass of the structure shown.

Legend:
[1] = Volume of distribution at steady state in Sprague-Dawley rat at 1 mg/kg, iv; type: ADME, organism-based; parameters: dose 1 mg/kg, route intravenous; conditions: in vivo, read-out: Vdss
In short: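 Rats received an iv dose of 1 mpk in a vehicle of 10% N-methylpyrrolidone and 90% SBE-CD solution prepared at 30%. Plasma concentrations are total drug. Values are mean ± SD from three animals.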

[2] = AUC in Beagle dog at 100 mg/kg, po administered as spray dried dispersion; type: ADME, organism-based, Canis lupus familiaris; parameters: dose 100 mg/kg, route oral; conditions: plasma
In short: (§1)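 Oral gavage in male beagle dogs at 10, 30 or 100 mg/kg, 5 mL/kg, as 25% spray dried dispersion in 20 mM Tris buffer in 0.5% methylcellulose and 0.5% HPMCAS-HF, pH 7.4. Plasma concentrations are total drug. Values are the mean of two animals. F is based on 1 mg/kg iv dog data.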

[3] = Tmax in Sprague-Dawley rat at 3 mg/kg, po administered as spray dried dispersion; type: ADME, organism-based; parameters: dose 3 mg/kg, route oral; conditions: in vivo
In short: (§2)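 Rats were dosed po at 0.6 mL/kg with a 25% amorphous spray dried dispersion (with HPMCAS-HF) in 20 mM Tris buffer with 0.5% methylcellulose + 0.5% HPMCAS-HF, pH 7.4. Plasma concentrations are total drug. Data are mean ± SD of three animals. F is based on 1 mg/kg rat iv data.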

[4] = Half life in Sprague-Dawley rat at 1 mg/kg, iv; type: ADME, organism-based; parameters: dose 1 mg/kg, route intravenous; conditions: in vivo
In short: (§3)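 Rats received 1 mg/kg iv in 10% N-methylpyrrolidone and 90% of a 30% SBE-CD solution. Plasma concentrations are total drug. Data are mean ± SD of three animals.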

[5] = Cmax in Beagle dog at 10 mg/kg, po administered as spray dried dispersion; type: ADME, organism-based, Canis lupus familiaris; parameters: dose 10 mg/kg, route oral; conditions: in vivo; in short: as §1
[6] = AUC in Sprague-Dawley rat at 30 mg/kg, po administered as spray dried dispersion; type: ADME, organism-based; parameters: dose 30 mg/kg, route oral; conditions: plasma; in short: as §2
[7] = Oral bioavailability in Sprague-Dawley rat at 3 mg/kg administered in 0.5% methylcellulose; type: ADME, organism-based; conditions: in vivo
In short: (§4)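 Rats were dosed orally at 3 mg/kg in 0.5% methylcellulose. Plasma concentrations are total drug. Data are mean ± SD of three animals. F is based on 1 mg/kg rat iv PK.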

[8] = Oral bioavailability in Sprague-Dawley rat at 3 mg/kg dosed as milled material in 0.5% methylcellulose; type: ADME, organism-based; conditions: in vivo
In short: (§5)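 Rat po dosing of milled material (2−25 μm premilling, about 190 nm postmilling) suspended in 0.5% methylcellulose. Plasma concentrations are total drug. Data are mean ± SD of three animals. F is calculated from 1 mg/kg rat iv data.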

[9] = Cmax in Sprague-Dawley rat at 30 mg/kg, po dosing of milled material in 0.5% methylcellulose; type: ADME, organism-based; parameters: dose 30 mg/kg, route oral; conditions: in vivo; in short: as §5
[10] = Tmax in Sprague-Dawley rat at 3 mg/kg, po dosing in 0.5% methylcellulose; type: ADME, organism-based; parameters: dose 3 mg/kg, route oral; conditions: in vivo; in short: as §4
[11] = Cmax in Sprague-Dawley rat at 3 mg/kg, po dosing of milled material in 0.5% methylcellulose; type: ADME, organism-based; parameters: dose 3 mg/kg, route oral; conditions: in vivo; in short: as §5
[12] = Clearance in Sprague-Dawley rat at 1 mg/kg, iv; type: ADME, organism-based; parameters: dose 1 mg/kg, route intravenous; conditions: in vivo; in short: as §3
[13] = Half life in Beagle dog at 1 mg/kg, iv; type: ADME, organism-based, Canis lupus familiaris; parameters: dose 1 mg/kg, route intravenous; conditions: in vivo
In short: (§6)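 Male beagle dogs received 1 mg/kg iv at 2 mL/kg in 5% dimethylacetamide/75% PEG200/20% (30% SBE-CD). Plasma concentrations are total drug. Values are the mean of two animals.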

[14] = Tmax in Sprague-Dawley rat at 30 mg/kg, po administered as spray dried dispersion; type: ADME, organism-based; parameters: dose 30 mg/kg, route oral; conditions: in vivo
[15] = Tmax in Sprague-Dawley rat at 3 mg/kg, po dosing of milled material in 0.5% methylcellulose; type: ADME, organism-based; parameters: dose 3 mg/kg, route oral; conditions: in vivo; in short: as §5
[16] = Oral bioavailability in Beagle dog at 100 mg/kg administered as spray dried dispersion; type: ADME, organism-based, Canis lupus familiaris; conditions: in vivo; in short: as §1
[17] = AUC in Sprague-Dawley rat at 3 mg/kg, po administered as spray dried dispersion; type: ADME, organism-based; parameters: dose 3 mg/kg, route oral; conditions: plasma; in short: as §2
[18] = Cmax in Beagle dog at 3 mg/kg, po administered as spray dried dispersion; type: ADME, organism-based, Canis lupus familiaris; parameters: dose 3 mg/kg, route oral; conditions: in vivo
In short: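 Male beagle dogs were dosed po at 3 mg/kg, 0.6 mL/kg, as 25% spray dried dispersion in 20 mM Tris buffer with 0.5% methylcellulose + 0.5% HPMCAS-HF, pH 7.4. Plasma concentrations are total drug. Values are the mean of two animals. F is calculated against 1 mg/kg iv dog data.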

[19] = Thermodynamic solubility of the compound in PBS at pH 1.2; type: physicochemical; conditions: read-out: Therm_solubility
[20] = Oral bioavailability in Beagle dog at 10 mg/kg administered as spray dried dispersion; type: ADME, organism-based, Canis lupus familiaris; conditions: in vivo; in short: as §1
[21] = Cmax in Sprague-Dawley rat at 30 mg/kg, po administered as spray dried dispersion; type: ADME, organism-based; parameters: dose 30 mg/kg, route oral; conditions: in vivo; in short: as §2
[22] = AUC in Beagle dog at 1 mg/kg, iv; type: ADME, organism-based, Canis lupus familiaris; parameters: dose 1 mg/kg, route intravenous; conditions: plasma; in short: as §6
[23] = AUC in Sprague-Dawley rat at 30 mg/kg, po dosing of milled material in 0.5% methylcellulose; type: ADME, organism-based; parameters: dose 30 mg/kg, route oral; conditions: in vivo; in short: as §5
[24] = Fraction unbound in Beagle dog plasma; type: ADME, cell-free, Canis lupus familiaris
[25] = Clearance in Beagle dog at 1 mg/kg, iv; type: ADME, organism-based, Canis lupus familiaris; parameters: dose 1 mg/kg, route intravenous; conditions: in vivo; in short: as §6
[26] = Tmax in Beagle dog at 30 mg/kg, po administered as spray dried dispersion; type: ADME, organism-based, Canis lupus familiaris; parameters: dose 30 mg/kg, route oral; conditions: in vivo; in short: as §1

Cc1c(Oc2ccc(-n3cnnn3)cc2F)ncnc1N1C2CC3CC1CC(C2)N3C(=O)OC1(C)CC1
Vd [1]: 3.96 L/kg | AUC [2]: 151000 ng·h/mL | Tmax [3]: 4.7 h | half-life [4]: 4.34 h | Cmax [5]: 1950 ng/mL | AUC [6]: 49100 ng·h/mL | bioavailability [7]: 7.6% | bioavailability [8]: 78% | Cmax [9]: 912 ng/mL | Tmax [10]: 3 h | Cmax [11]: 255 ng/mL | clearance [12]: 13.2 mL/min/kg | half-life [13]: 26.8 h | Tmax [14]: 4 h | Tmax [15]: 4.7 h | bioavailability [16]: 32% | AUC [17]: 6140 ng·h/mL | Cmax [18]: 812 ng/mL | solubility thermodynamic [19]: 4.8 µg/mL (≈ 9.48 µM) | bioavailability [20]: 87% | Cmax [21]: 3490 ng/mL | AUC [22]: 4730 ng·h/mL | AUC [23]: 12500 ng·h/mL | fraction unbound [24]: 0.014 | clearance [25]: 1.74 mL/min/kg | Tmax [26]: 1 h
